# Bioassay records (PubChem)
# A selection: hits, their analogues and other compounds. The true share with any hit is near 3%.
# UBC13 inh: UBC13 polyubiquitin chain formation inhibitors, primary screen, biochemical, TR-FRET, uHTS; inhibition, % at 20 µM; Ubiquitin-conjugating enzyme E2 N (Homo sapiens), P61088; actives 0.47% (n = 330,000); in the data active = inhibition above about 45%, passing the limit was not always enough
# Target sequence (P61088 whole entry, looked up): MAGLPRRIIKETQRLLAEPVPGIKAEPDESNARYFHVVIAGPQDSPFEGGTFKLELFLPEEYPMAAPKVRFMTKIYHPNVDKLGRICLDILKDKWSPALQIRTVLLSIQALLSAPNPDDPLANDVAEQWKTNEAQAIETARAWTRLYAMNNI
# Apaf1 inhib: inhibitors of human Apaf-1 apoptosome, primary screen, biochemical, DEVD-Rh110 fluorescence, uHTS. reconstituted apoptosome caspase-3 activity. inhibition, % at 20 µM. actives 0.71% (n = 330,000); active = inhibition of at least 40% at 20 µM;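 also: plate controls were DMSO wells for no effect and DEVD-CHO caspase inhibitor wells for full effect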
#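 System – cell-free apoptosome with Apaf-1, procaspase-3 and caspase-9 · Buffer or medium – pH 7.5 Hepes buffer with CHAPS, BSA, DTT · Also added – cytochrome c with DEVD-Rh110 · Times – 30 min compound preincubation, 50 min activation, room temperature · Technique – Rh110 fluorescence intensity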
# SENP8 block-1: human SENP8 protease inhibitors, primary screen, biochemical, fluorescence, Nedd8 protein substrate, uHTS. AID 602440, 2012. Sentrin-specific protease 8 (Homo sapiens), Q96LD8. inhibition, % at 20 µM. actives 0.64% (n = 360,000). recombinant SENP8; in the data active = inhibition mostly above about 40%, no sharp cut-off; inactive = mostly below about 27%
# SENP8 block-2: SENP8 protease inhibitors, primary screen, biochemical, luminescence; Sentrin-specific protease 8 (Homo sapiens), Q96LD8; purified SENP8, Z-RLRGG-aminoluciferin cleavage; inhibition, % at 10 µM; actives 1.2% (n = 330,000); AID 2540, 2010; in the data active = inhibition above about 50%
# SENP6 inh: SENP6 protease inhibitors, primary screen, biochemical, luminescence, uHTS; actives 1.8% (n = 330,000); Recombinant SENP6 catalytic domain, aminoluciferin luminescence; inhibition, % at 10 µM; Sentrin-specific protease 6 (Homo sapiens), Q9GZR1;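 active = inhibition above about 50% at the single tested dose, limit read from the data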;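 also: plate controls were DMSO wells with enzyme for no effect and DMSO wells lacking enzyme for full effect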
# Target sequence (Q9GZR1 628-1112 limits assumed): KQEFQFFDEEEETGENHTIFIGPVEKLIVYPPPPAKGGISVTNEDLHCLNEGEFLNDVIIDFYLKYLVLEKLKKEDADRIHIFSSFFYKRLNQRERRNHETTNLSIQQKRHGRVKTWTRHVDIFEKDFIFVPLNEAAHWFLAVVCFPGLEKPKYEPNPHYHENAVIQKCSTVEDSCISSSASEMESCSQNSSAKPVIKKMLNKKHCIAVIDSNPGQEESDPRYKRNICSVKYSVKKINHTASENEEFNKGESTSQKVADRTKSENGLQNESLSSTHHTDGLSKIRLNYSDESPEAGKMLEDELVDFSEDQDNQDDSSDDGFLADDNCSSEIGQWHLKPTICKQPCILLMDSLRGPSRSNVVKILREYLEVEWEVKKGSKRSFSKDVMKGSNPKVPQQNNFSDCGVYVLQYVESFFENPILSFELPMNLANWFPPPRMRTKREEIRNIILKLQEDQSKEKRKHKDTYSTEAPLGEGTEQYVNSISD
# SENP7 block: SENP7 protease inhibitors, primary screen, biochemical, luminescence, uHTS | Sentrin-specific protease 7 (Homo sapiens), Q9BQF6 | inhibition, % at 5 µM | actives 1.5% (n = 330,000) | recombinant SENP7, Z-RLRGG-aminoluciferin luminescence, 40 min;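 active = inhibition above about 50% at the single test dose, limit read from the data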;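 also: plate controls were DMSO with enzyme for no effect and no enzyme buffer wells for full effect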
# SENP8 confirm: SENP8 protease inhibitors, retest, confirmation, biochemical, luminescence, single concentration; shares compounds with SENP7 block; Recombinant SENP8, Z-RLRGG-aminoluciferin luminescence, 60 min; inhibition, % at 12.5 µM; actives 40% (n = 6,200); AID 488912, 2010;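 active = mean inhibition across replicates above about 50%, limit read from the data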
# SENP6 conf: SENP6 protease inhibitors, confirmation, biochemical, luminescence, single concentration | recombinant SENP6, Z-RLRGG-aminoluciferin luminescence | actives 58% (n = 6,200) | shares compounds with SENP7 block | inhibition, % at 12.5 µM | AID 488915, 2010
# SENP7 conf: SENP7 protease inhibitors, retest, confirmation, biochemical, luminescence, single concentration | shares compounds with SENP7 block | recombinant SENP7, Z-RLRGG-aminoluciferin luminescence, 40 min | inhibition, % at 12.5 µM | actives 69% (n = 6,200) | AID 488917, 2010
# Casp3 select: caspase-3 protease inhibitors, confirmation, selectivity assay for SENP inhibitor project, biochemical, single concentration | inhibition, % at 12.5 µM | purified caspase-3, Z-DEVD-aminoluciferin luminescence, 60 min | actives 60% (n = 6,200) | shares compounds with SENP7 block;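 active = mean inhibition above about 50%, limit read from the data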;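 also: plate controls were enzyme with DMSO for no effect and wells without caspase-3 for full effect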
# Luc interf: counter-screen for SENP inhibitors: luminescence interference. inhibition, % at 12.5 µM. shares compounds with SENP7 block. actives 39% (n = 6,200). AID 488919. Pre-incubated SENP8/Z-RLRGG-aminoluciferin, luciferase luminescence interference;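 active = mean inhibition above about 50% when retested at one dose, limit read from the data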;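 also: plate controls were DMSO wells with completed reaction for no effect and substrate without enzyme for full effect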
# Apaf-1 inh conf2: Apaf-1 inhibitors, single-dose retest, confirmation, biochemical, fluorescence, DEVD-Rh110, 20 µM; actives 25% (n = 1,800); reconstituted apoptosome, caspase-3 DEVD-Rh110 fluorescence; inhibition, % at 20 µM; shares compounds with Apaf1 inhib;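 active = mean inhibition of at least 40% at 20 µM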;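 also: plate controls were DMSO wells for no effect and DEVD-CHO caspase inhibitor control wells for full effect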
# Rh110 quench: Rh110 fluorescence interference by putative Apaf-1 inhibitors, confirmation, artefact control for Apaf-1 inhibitor project, biochemical, 20 µM; shares compounds with Apaf1 inhib; quenched caspase reaction; activation (fluorescence interference), % at 20 µM; 1,800 tested, under 10 active; AID 504615, 2011;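 active = signal rise of 40% or more at 20 µM, treated as a fluorescence artifact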
# Apaf1 inh interf: fluorescence interference of Apaf-1 inhibitor hits, dose response, artefact control for Apaf-1 inhibitor project; shares compounds with Apaf1 inhib; fluorescence interference counterscreen, Apaf-1 assay format; IC50, µM; 460 tested, under 10 active; call rule not given here
# Numbers without * were called inactive; i = inactive; nt = no result shown.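 The calls were made as follows, unless noted: active = mean inhibition above about 50% in the one-dose retest (limit read from the data); inactive = the rest.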
SMILES,UBC13 inh,Apaf1 inhib,SENP8 block-1,SENP8 block-2,SENP6 inh,SENP7 block,SENP8 confirm,SENP6 conf,SENP7 conf,Casp3 select,Luc interf,Apaf-1 inh conf2,Rh110 quench,others
COc1ccc(CNC(=O)Cn2nnc3ccccc3c2=O)cc1,-16,0,9,-12,1,-9,nt,nt,nt,nt,nt,nt,nt,
CCCCn1c(CCCNC(=O)c2ccco2)nc2ccccc21,-12,14,2,-1,7,-3,nt,nt,nt,nt,nt,nt,nt,
O=C(NN=c1c(=O)c2ccccc2c1=O)c1ccccc1,-56,96*,69*,71*,76*,84*,-16,71*,19,-3,3,98*,1,Apaf1 inh interf=>100
CC(C)c1ccc(NC(=O)C2CCCN2S(=O)(=O)c2ccccc2F)cc1 (centres undefined),0,12,12,-11,-10,-8,nt,nt,nt,nt,nt,nt,nt,
COc1ccc(CNC(=O)c2c(C)oc3c2C(=O)c2ccccc2C3=O)cc1,-35,67*,64*,34,66*,38,33,61*,21,70*,6,71*,12,Apaf1 inh interf=>100
CC(C)=CCC1=C(OCC(=O)O)C(=O)c2ccccc2C1=O,-87,95*,72*,76*,-17,36,80*,87*,65*,10,9,88*,-8,Apaf1 inh interf=>100
CCOc1cc2c(C#N)c(N3CCCCC3)nc(N)c2c(N)n1,-33,97*,-327,65*,69*,29,14,42,26,1,2,37,0,
COc1ccc(-n2c3nc4ccccc4nc3c3c(=N)oc(C)nc32)cc1,-9,96*,-285,63*,90*,75*,4,40,19,-2,-4,67*,6,Apaf1 inh interf=>100
[O-][n+]1cccc2c(Br)cc(Br)c(O)c21,-40,73*,-93,18,81*,7,-1,9,-5,7,2,18,-1,
O=C1Cn2nnc(-c3ccccc3)c2C2c3ccccc3CCN12 (centres undefined),nt,nt,11,nt,nt,nt,nt,nt,nt,nt,nt,nt,nt,
COc1ccccc1N(/N=C1\Sc2ccccc2C1=O)C(C)=O,-28,83*,31,79*,92*,29,8,83*,66*,23,15,73*,4,Apaf1 inh interf=>100
NC(N)=NC(N)=Nc1cccc2ccccc12,0,83*,12,13,61*,66*,8,6,2,-4,-5,11,5,
c1coc(C2Nc3ccccc3C3OCCC23)c1 (centres undefined),-1,5,-235,-10,-6,-7,nt,nt,nt,nt,nt,nt,nt,
O=C1C(=C(O)c2ccccc2)C(=O)c2ccccc21,-35,41*,66*,47,74*,-2,9,10,-1,0,-5,13,-7,
N#Cc1c(N2CCCC(O)C2)nc(N)c2c(N)nc3c(c12)CC(=O)N3C12CC3CC(CC(C3)C1)C2 (centres undefined),-22,98*,-303,97*,96*,64*,-21,5,-4,-6,-5,44*,6,Apaf1 inh interf=>100
Cc1ccc(C(=O)OCC(=O)c2cc(C)n(CC3CCCO3)c2C)cc1 (centres undefined),10,8,14,10,-27,11,nt,nt,nt,nt,nt,nt,nt,
NC(=O)c1ccc(NC(=O)COc2ccc([N+](=O)[O-])cc2Cl)cc1,1,2,10,-5,-19,1,nt,nt,nt,nt,nt,nt,nt,
COc1cc(OC)c2c(-c3ccccc3)cc(=O)oc2c1C(CCN1CCN(c2ccccc2)CC1)c1ccc(N(C)C)cc1 (centres undefined),-5,20,3,-8,-15,7,nt,nt,nt,nt,nt,nt,nt,
CCOC(=O)C1=C(C)N(C2CCCCC2)C(=O)C1,-9,1,22,7,-13,-2,nt,nt,nt,nt,nt,nt,nt,
C=Cc1ccc(Cn2nc(-c3ccccc3)ccc2=O)cc1,1,14,-10,-10,-28,-11,nt,nt,nt,nt,nt,nt,nt,
COC(=O)[C@]12CCCCC=C1N(Cc1ccc3c(c1)OCO3)C(=O)[C@H](CC(=O)NCCC(C)C)C2,nt,nt,24,nt,nt,nt,nt,nt,nt,nt,nt,nt,nt,
CCNc1nc(C)nc2c1cnn2C,nt,nt,6,nt,nt,nt,nt,nt,nt,nt,nt,nt,nt,
CC(=O)Nc1ccc(NC(=O)COc2ccc3c(c2)CCC3)cc1,7,-3,20,-4,-9,-1,nt,nt,nt,nt,nt,nt,nt,
O=C(COc1ccc(Br)cc1CO)Nc1ccc(S(=O)(=O)N2CCCC2)cc1,-9,17,9,-6,-5,-4,nt,nt,nt,nt,nt,nt,nt,
Cc1cc(C)cc(NC(=S)Nc2cccc3cnccc23)c1,-68,98*,-122,81*,81*,37,6,19,4,-3,-3,17,-1,
CCC(C)c1ccc(OCC(=O)Nc2ccc(CN3CCOCC3)cc2)cc1 (centres undefined),14,12,8,-3,-2,2,nt,nt,nt,nt,nt,nt,nt,
